Only some compounds are listed: those with a hit (about 2.6% of all), similar ones and a draw of the others.
ERAP1 inh: ERAP1 (human) enzyme inhibition. actives 0.15% (n = 340,000). inhibition, % at 10.7 µM. recombinant ERAP1, Leu-AMC fluorescence, 60 min. AID 652197;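 active = mean replicate inhibition of at least 30%, or all replicates individually reaching that 30% level; inactive = mean below 30% and not every replicate reaching it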;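 also: 0% = neutral control wells and 100% = L-leucinethiol positive control wells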
miR-122 sensor: blocks miR-122 activity in Huh7 sensor cells; Huh7 miR-122 Renilla luciferase sensor, 48 h; neutral wells = 0, positive control = 100; activation (reporter increase), % at 12.5 µM; actives 0.3% (n = 340,000);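 active = mean replicate activation score at least 90 and every replicate individually at or above 90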;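 also: higher luciferase means less miR-122 activity so hits act as miR-122 inhibitors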
GSIS activator: GLuc luminescence reporter in INS-1E cells, primary screen for activators of glucose-dependent secretion of insulin. activation, % at 16.6 µM. actives 0.61% (n = 370,000). INS-1E GLuc reporter insulin secretion, 2-3 h. AID 743287;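 active = lowest replicate activation of at least 40%, so every replicate reaches that level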;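 also: 0% = median of neutral control wells and 100% = median of IBMX positive control wells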
DENV2 CPE rescue: protects cells from dengue virus 2 cytopathic effect | CPE inhibition, % at 9.99 µM | DENV2-infected cells, cytopathic effect rescue, plate reader | actives 1.7% (n = 350,000); in the data active = CPE inhibition above about 20%, passing the limit was not always enough; tested in BHK-21 cells;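 also: 0% = median of neutral control wells and 100% = median of positive control wells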
E-sel inducer: induces E-selectin expression in human endothelial cells; P16581; HUVEC E-selectin immunofluorescence imaging; normalized: neutral wells 0, TNF-alpha wells 100; activation, % at 7.58 µM; actives 0.37% (n = 260,000);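 active = mean E-selectin-positive cell signal at least 10% of the positive control, reached in at least 60% of replicates, without over 20% cell loss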
Target sequence (P16581 whole entry, looked up): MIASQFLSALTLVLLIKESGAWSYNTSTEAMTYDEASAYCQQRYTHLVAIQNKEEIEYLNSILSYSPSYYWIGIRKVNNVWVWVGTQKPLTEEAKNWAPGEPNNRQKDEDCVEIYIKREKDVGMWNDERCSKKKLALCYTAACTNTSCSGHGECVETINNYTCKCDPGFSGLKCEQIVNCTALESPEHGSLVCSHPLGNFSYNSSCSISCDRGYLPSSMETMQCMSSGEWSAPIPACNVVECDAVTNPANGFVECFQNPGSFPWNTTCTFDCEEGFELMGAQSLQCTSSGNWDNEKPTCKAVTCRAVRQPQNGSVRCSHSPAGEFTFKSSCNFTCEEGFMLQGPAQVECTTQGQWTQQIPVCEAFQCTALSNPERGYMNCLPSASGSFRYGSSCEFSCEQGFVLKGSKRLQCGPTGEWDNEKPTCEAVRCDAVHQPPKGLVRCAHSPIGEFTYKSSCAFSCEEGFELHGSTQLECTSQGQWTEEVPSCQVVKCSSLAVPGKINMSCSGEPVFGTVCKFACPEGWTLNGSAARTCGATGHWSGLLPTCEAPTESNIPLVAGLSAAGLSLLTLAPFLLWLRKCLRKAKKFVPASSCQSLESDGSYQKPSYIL
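Read-out basis: % PE-positive cells; Test system: HUVEC primary endothelial cells; Technique: immunofluorescence imaging; Dosing: single-point compound dose.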
CFTR F508del cor: correctors of CFTR F508del function in bronchial epithelial cells. CFBE cells, YFP halide quenching; stimulated with forskolin plus potentiator P3; % fluorescence drop versus neutral controls. activity (quench increase), % at 7.58 µM. actives 0.36% (n = 350,000). AID 720511;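 active = mean added fluorescence quench of at least 8% versus neutral control, with both replicates also reaching 8%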;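 also: cells transiently co-express mutant CFTR-F508del with the halide-sensitive YFP; corrector assay measuring rescue of mutant channel to the surface after 24 h compound exposure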
* marks the source's active call; other numbers are inactive results; ? = inconclusive; · = no result given; ! = not active in a repeat; [ ] = another dose, or the depositor's remark.

SMILES | ERAP1 inh | miR-122 sensor | GSIS activator | DENV2 CPE rescue | E-sel inducer | CFTR F508del cor
Cc1ccccc1S(=O)(=O)NCC[C@H]1CC[C@H](NC(=O)Nc2cccc(Cl)c2)[C@H](CO)O1 | 0 | -8[16.7 µM] | · | -3 | 0 | -3
Cc1ccc(C(=O)NCCSc2ccccc2)cc1S(=O)(=O)Nc1ccccc1 | · | 94* | -25 | · | · | ·
C[C@@H]1CN([C@@H](C)CO)S(=O)(=O)c2ccc(-c3cccnc3)cc2O[C@@H]1CN(C)C(=O)C1CCCCC1 | 1 | 9[16.7 µM] | -6 | -2 | 0 | 2
COc1ccc2c3c([nH]c2c1)[C@H](CO)N(Cc1nccs1)CC31CCN(C(=O)C2CCOCC2)CC1 | -11 | · | -1 | -1 | 0 | 1
COc1ccc(S(=O)(=O)N(C)C[C@H]2Oc3ccc(NS(=O)(=O)c4ccc(F)cc4)cc3CC(=O)N([C@@H](C)CO)C[C@@H]2C)cc1 | 3 | -8[16.7 µM] | 3 | 77* | 0 | -2
CN(C)CCCNC(=O)OC1CC2CC1[C@H]1CCCCN1C2=O (stereo partly drawn) | -2 | · | 24 | 48* | 0 | -1
C[C@@H]1CN([C@@H](C)CO)C(=O)c2cc(NC(=O)c3ccncc3)ccc2O[C@@H](C)CCCCO[C@@H]1CN(C)C(=O)Nc1cccc2ccccc12 | -5 | 6[16.7 µM] | -2 | -8 | 0 | -2
COc1ccc2c3c(n(C)c2c1)[C@@H](CO)N(Cc1ccccc1)CC31CCN(C)CC1 | · | · | 3 | 56* | 0 | -1
COc1ccc(S(=O)(=O)Nc2ccc3c(c2)CC(=O)N([C@H](C)CO)C[C@H](C)[C@H](CN(C)C(=O)NC(C)C)O3)cc1 | 0 | 10[16.7 µM] | 18 | 64* | -2 | -1
C[C@@H]1CN([C@@H](C)CO)C(=O)c2cc(NS(=O)(=O)c3cccs3)ccc2O[C@@H]1CN(C)S(=O)(=O)c1cccs1 | · | 14[16.7 µM] | 10 | · | 0 | -1
COc1cc(OC)cc(N(C(=O)c2snc(C(N)=O)c2N)C(C(=O)NCC2CCCO2)c2ccc(C)o2)c1 (stereo not drawn) | -4 | 0 | 8 | -4 | 44* | -1
O=C(O)C(=Cc1ccccc1)Cc1ccccc1 | 2 | -2 | 41* | -4 | 0 | -3
Cc1ccc(NC(=O)c2ccc(S(=O)(=O)N3CCOCC3)cc2)nc1 | · | 216* | · | · | · | ·
CO[C@H]1CN(C)C(=O)c2cc(NC(=O)c3ccccc3F)ccc2OC[C@H](C)N(CC2CCOCC2)C[C@H]1C | -5 | · | 2 | 81* | 0 | -1
CN(Cc1ccccc1)N=Nc1nc[nH]c1C(N)=O | 3 | 0 | 12 | 77* | 0 | 3
CCC(=O)Nc1cccc(-c2cc3ccccc3oc2=O)c1 | 2 | · | 7 | 30* | 0 | ·
COc1cc(/C=N/NC(=S)NCc2ccccc2)ccc1OCC#N | · | · | 117* | · | · | ·
O=C(NC1CCN(Cc2ccccc2)CC1)c1cc(S(=O)(=O)N2CCOCC2)ccc1Cl | 3 | -5 | -3 | 0 | · | 15*
CS(=O)(=O)N1[C@@H]2Cn3c(ccc(-c4ccc(F)cc4)c3=O)[C@H]1[C@@H](C(=O)N1CCOCC1)[C@@H]2CO | 1 | · | 2 | 11 | 0 | ·
Cc1cc(Br)cn2c(Cc3cccc(F)c3)c(-c3ccco3)nc12 | 0 | · | 66* | -11 | 0 | 4
CN(C)c1ccc(C=c2c3cc(O)ccc3n3c2cc(-c2ccccc2)[n+]3C)cc1 | 56* | · | -55 | -4 | 139* | 3
Cn1nc(C(=O)N2CCC(C(N)=O)CC2)c2c1-c1ccccc1SC2 | -5 | 6 | 18 | 25* | 1 | 5
CC(C)(C)NC(=O)C(c1ccccc1)n1c(=O)c(-c2ccco2)nc2ccccc21 (stereo not drawn) | · | · | -22 | ? | 1 | 0
CC(=O)N1CC2(C1)[C@H](c1ccc(-c3ccc(C#N)cc3)cc1)[C@@H](CO)N2CCC(F)(F)F | -8 | · | 8 | 2 | 1 | 5
CCOc1cccc2cc(C(=O)Nc3cc(C)on3)c(=O)oc12 | · | -1 | 45* | · | · | ·
SMILES | ERAP1 inh | miR-122 sensor | GSIS activator | DENV2 CPE rescue | E-sel inducer | CFTR F508del cor
O=C(C[C@H]1CC[C@H]2[C@@H](COC[C@H](O)CN2Cc2ccc(Oc3ccccc3)cc2)O1)N1CCN(c2ccccc2)CC1 | -1 | -17[16.7 µM] | -15 | 2 | 0 | 3
CN1C(=O)c2cc(NS(=O)(=O)c3ccc(F)cc3)ccc2OC[C@H]2O[C@H](CC(=O)O)CC[C@H]21 | -1 | 1[16.7 µM] | 7 | 3 | 0 | 1
Cc1ccc(-c2ccc(C3[C@@H]4CN(Cc5cccc(F)c5)C[C@H]3N4)cc2)cc1 (stereo partly drawn) | -1 | · | 997* | -3 | 1 | -1
O=S(=O)(NCc1csc(-c2cccs2)n1)c1cccc(C(F)(F)F)c1 | · | 0 | 0 | -4 | 60* | -2
COCC(=O)Nc1ccc2c(c1)OC[C@H](C)N(C(=O)Cc1cccnc1)C[C@@H](C)[C@H](OC)CN(C)C2=O | -3 | · | 9 | 26* | 0 | -5
CCCC(=O)Nc1ccc2c(c1)C(=O)N(C)[C@H]1CC[C@@H](CC(=O)Nc3cn(C)nc3C)O[C@@H]1CO2 | 2 | -10[16.7 µM] | 0 | 2 | 0 | -1
C[C@H](CO)N1C[C@H](C)[C@@H](CN(C)C(=O)Nc2ccccc2)Oc2ccc(NC(=O)Cc3ccccc3)cc2CC1=O | -3 | 1[16.7 µM] | 9 | -1 | 0 | 1
Cc1cc(C)cc(N(C(=O)c2snc(C(N)=O)c2N)C(C(=O)NCC2CCCO2)c2ccc(C)o2)c1 (stereo not drawn) | -4 | -6 | -14 | 2 | · | 3
C[C@@H]1CCCCO[C@@H](CN(C)S(=O)(=O)c2cn(C)cn2)[C@@H](C)CN([C@H](C)CO)C(=O)c2cc(NS(=O)(=O)c3ccc(Cl)cc3)ccc2O1 | -7 | 39[16.7 µM] | 5 | 37* | 0 | -1
CCCC(=O)Nc1ccc2c(c1)C(=O)N(C)[C@@H]1CC[C@@H](CC(=O)NCC(F)(F)F)O[C@H]1CO2 | · | -33[16.7 µM] | 8 | -2 | 0 | -5
O=C(C[C@H]1CC[C@H](NC(=O)C2CCC2)[C@@H](CO)O1)NC1CCC1 | -2 | 17[16.7 µM] | 14 | 40* | -1 | -4
COC(=O)c1ccc2nc(-c3ccco3)c(Cc3ccsc3)n2c1 | 0 | · | -18 | 68* | 0 | 0
COc1ccc(-c2cc(C(F)(F)F)nc(S(=O)(=O)CCCC(=O)Nc3cc(C)on3)n2)cc1OC | 37* | · | 6 | 4 | 0 | -10
COc1ccc(-c2ccc(SCC(=O)N3CCCC3)nn2)cc1OC | · | -3 | 81* | · | · | ·
C/C=C/c1ccc([C@H]2[C@H](CO)N(C(C)=O)[C@H]2CNC(=O)c2ccccc2)cc1 | -2 | -21[16.7 µM] | 3 | -9 | 0 | 2

High-throughput results deposited in PubChem BioAssay by Broad Institute.
